Experimental data taken from ChEMBL document CHEMBL4229382, “Phenylthiazoles with tert-Butyl side chain: Metabolically stable with anti-biofilm activity” (Eur J Med Chem, 2018).
Values after ≈ are worked out from the molar mass of the structure shown. Active and inactive are the calls of the source. The calls are words filed in the database; no cut-off is given here.

Key:
[1] = system: Staphylococcus aureus; experiment: Antibacterial activity against methicillin-resistant Staphylococcus aureus 2658 RCMB after 18 hrs by broth microdilution assay; format: functional
How it was run: (§1)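 Broth microdilution: inoculum from 0.5 McFarland suspension diluted to about 5 × 10^5 CFU/mL. Media were cation-adjusted Mueller-Hinton broth for staphylococci, brain heart infusion for E. faecium, and tryptone soya broth for E. faecalis, S. pneumoniae and L. monocytogenes.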

[2] = system: Staphylococcus aureus; experiment: Antibacterial activity against methicillin-resistant Staphylococcus aureus NRS386 after 18 hrs by broth microdilution assay; format: functional; conditions: NRS386, 18 h; how it was run: as §1
[3] = system: Staphylococcus aureus; experiment: Bactericidal activity against vancomycin-resistant Staphylococcus aureus VRS10 incubated fo 18 hrs followed by re-plating on tryptic soy agar plates at 37 degC for 18 hrs by broth microdilution assay; format: functional; conditions: VRS10, 18 h
[4] = system: Staphylococcus aureus; experiment: Bactericidal activity against methicillin-resistant Staphylococcus aureus NRS123 USA400 incubated fo 18 hrs followed by re-plating on tryptic soy agar plates at 37 degC for 18 hrs by broth microdilution assay; format: functional; conditions: NRS123 USA400, 18 h
[5] = system: Staphylococcus aureus; experiment: Inhibition of biofilm formation in methicillin-resistant Staphylococcus aureus NRS384 USA300 at 1 time MIC after 24 hrs by crystal violet staining-based spectrophotometric analysis relative to control; set-up: scale not given: the % may be the effect or the level left
[6] = system: Staphylococcus aureus; experiment: Antibacterial activity against methicillin-resistant Staphylococcus aureus NRS119 after 18 hrs by broth microdilution assay; format: functional; conditions: NRS119, 18 h; how it was run: as §1
[7] = system: Staphylococcus aureus; experiment: Bactericidal activity against methicillin-sensitive Staphylococcus aureus NRS107 incubated fo 18 hrs followed by re-plating on tryptic soy agar plates at 37 degC for 18 hrs by broth microdilution assay; format: functional; conditions: NRS107, 18 h
[8] = system: Staphylococcus aureus; experiment: Bactericidal activity against methicillin-resistant Staphylococcus aureus NRS385 incubated fo 18 hrs followed by re-plating on tryptic soy agar plates at 37 degC for 18 hrs by broth microdilution assay; format: functional; conditions: NRS385, 18 h
[9] = system: Staphylococcus aureus; experiment: Antibacterial activity against vancomycin-resistant Staphylococcus aureus VRS10 after 18 hrs by broth microdilution assay; format: functional; conditions: VRS10, 18 h; how it was run: as §1
[10] = system: Staphylococcus aureus; experiment: Bactericidal activity against methicillin-sensitive Staphylococcus aureus ATCC 6538 incubated fo 18 hrs followed by re-plating on tryptic soy agar plates at 37 degC for 18 hrs by broth microdilution assay; format: functional; conditions: ATCC 6538, 18 h
[11] = system: Staphylococcus aureus; experiment: Bactericidal activity against methicillin-resistant Staphylococcus aureus NRS119 incubated fo 18 hrs followed by re-plating on tryptic soy agar plates at 37 degC for 18 hrs by broth microdilution assay; format: functional; conditions: NRS119, 18 h
[12] = system: Caco-2; experiment: Cytotoxicity against human Caco2 cells at 32 ug/ml after 2 hrs by MTS assay; format: cell-based; conditions: caco-2, 2 h
How it was run: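 Caco-2 cells grown in DMEM with 20% FBS, non-essential amino acids and penicillin-streptomycin, 37 °C, 5% CO2; exposed in triplicate to compounds (16, 32, 64 µg/mL) for 2 h; MTS added, 4 h further incubation, OD490 read; viability as percent of DMSO-treated controls; two independent experiments.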

[13] = system: Staphylococcus aureus; experiment: Bactericidal activity against vancomycin-resistant Staphylococcus aureus VRS12 incubated fo 18 hrs followed by re-plating on tryptic soy agar plates at 37 degC for 18 hrs by broth microdilution assay; format: functional; conditions: VRS12, 18 h
[14] = system: Staphylococcus aureus; experiment: Inhibition of biofilm formation in methicillin-resistant Staphylococcus aureus NRS384 USA300 at 2 times MIC after 24 hrs by crystal violet staining-based spectrophotometric analysis relative to control; set-up: scale not given: the % may be the effect or the level left
[15] = system: Staphylococcus aureus; experiment: Bactericidal activity against methicillin-resistant Staphylococcus aureus NRS384 USA300 incubated fo 18 hrs followed by re-plating on tryptic soy agar plates at 37 degC for 18 hrs by broth microdilution assay; format: functional; conditions: NRS384 USA300, 18 h
[16] = system: Staphylococcus aureus; experiment: Antibacterial activity against methicillin-resistant Staphylococcus aureus NRS385 after 18 hrs by broth microdilution assay; format: functional; conditions: NRS385, 18 h; how it was run: as §1
[17] = system: Staphylococcus epidermidis; experiment: Antibacterial activity against methicillin-resistant Staphylococcus epidermidis NRS101 after 18 hrs by broth microdilution assay; format: functional; conditions: NRS101, 18 h; how it was run: as §1
[18] = system: Staphylococcus aureus; experiment: Inhibition of biofilm formation in methicillin-resistant Staphylococcus aureus NRS384 USA300 after 24 hrs by crystal violet staining-based spectrophotometric analysis
[19] = system: Staphylococcus aureus; experiment: Antibacterial activity against methicillin-sensitive Staphylococcus aureus ATCC 6538 after 18 hrs by broth microdilution assay; format: functional; conditions: ATCC 6538, 18 h; how it was run: as §1
[20] = system: Listeria monocytogenes; experiment: Antibacterial activity against Listeria monocytogenes ATCC 19111 after 18 hrs by broth microdilution assay; format: functional; conditions: ATCC 19111, 18 h
[21] = system: Staphylococcus aureus; experiment: Antibacterial activity against methicillin-resistant Staphylococcus aureus NRS384 USA300 after 18 hrs by broth microdilution assay; format: functional; conditions: NRS384 USA300, 18 h; how it was run: as §1
[22] = system: Enterococcus faecium; experiment: Bactericidal activity against vancomycin-resistant Enterococcus faecium ATCC 700221 incubated fo 18 hrs followed by re-plating on tryptic soy agar plates at 37 degC for 18 hrs by broth microdilution assay; conditions: ATCC 700221, 18 h
[23] = system: Staphylococcus aureus; experiment: Antibacterial activity against methicillin-resistant Staphylococcus aureus NRS123 USA400 after 18 hrs by broth microdilution assay; format: functional; conditions: NRS123 USA400, 18 h; how it was run: as §1
[24] = system: Enterococcus faecalis; experiment: Antibacterial activity against vancomycin-resistant Enterococcus faecalis ATCC 51299 after 18 hrs by broth microdilution assay; format: functional; conditions: ATCC 51299, 18 h; how it was run: as §1
[25] = system: Listeria monocytogenes; experiment: Bactericidal activity against Listeria monocytogenes ATCC 19111 incubated fo 18 hrs followed by re-plating on tryptic soy agar plates at 37 degC for 18 hrs by broth microdilution assay; format: functional; conditions: ATCC 19111, 18 h
[26] = system: Staphylococcus aureus; experiment: Bactericidal activity against methicillin-resistant Staphylococcus aureus NRS386 incubated fo 18 hrs followed by re-plating on tryptic soy agar plates at 37 degC for 18 hrs by broth microdilution assay; format: functional; conditions: NRS386, 18 h
[27] = system: Staphylococcus aureus; experiment: Antibacterial activity against methicillin-resistant Staphylococcus aureus NRS123 USA400 assessed as reduction in bacterial growth after 2 to 4 hrs by time kill assay; format: functional, organism-based
How it was run: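 Samples taken at 0, 2, 4, 6, 8, 12 and 24 h were serially diluted in PBS, plated on TSA and incubated ≥18 h for viable CFU/mL. DMSO was the negative control; two independent experiments.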

[28] = system: Staphylococcus aureus; experiment: Antibacterial activity against methicillin-sensitive Staphylococcus aureus NRS107 after 18 hrs by broth microdilution assay; format: functional; conditions: NRS107, 18 h; how it was run: as §1
[29] = system: Enterococcus faecium; experiment: Antibacterial activity against vancomycin-resistant Enterococcus faecium ATCC 700221 after 18 hrs by broth microdilution assay; format: functional; conditions: ATCC 700221, 18 h; how it was run: as §1
[30] = system: Staphylococcus epidermidis; experiment: Bactericidal activity against methicillin-resistant Staphylococcus epidermidis NRS101 incubated fo 18 hrs followed by re-plating on tryptic soy agar plates at 37 degC for 18 hrs by broth microdilution assay; format: functional; conditions: NRS101, 18 h
[31] = system: Staphylococcus aureus; experiment: Antibacterial activity against vancomycin-resistant Staphylococcus aureus VRS12 after 18 hrs by broth microdilution assay; format: functional; conditions: VRS12, 18 h; how it was run: as §1
[32] = system: Enterococcus faecalis; experiment: Bactericidal activity against vancomycin-resistant Enterococcus faecalis ATCC 51299 incubated fo 18 hrs followed by re-plating on tryptic soy agar plates at 37 degC for 18 hrs by broth microdilution assay; format: functional; conditions: ATCC 51299, 18 h

Work on `CNc1nccc(-c2sc(-c3ccc(C(C)(C)C)cc3)nc2C)n1` yielded an MIC [1] of 25 µg/mL (≈ 73.9 µM).
`Cc1nc(-c2ccc(C(C)(C)C)cc2)sc1-c1ccnc(NC(=N)N(C)C)n1` was tested, and the MIC [2] was 8 µg/mL (≈ 20.3 µM), the MBC [3] was 8 µg/mL (≈ 20.3 µM) and the MBC [4] was 8 µg/mL (≈ 20.3 µM). For the same molecule, the Activity [5] was 35.5%, the MIC [6] was 8 µg/mL (≈ 20.3 µM) and the MBC [7] was 8 µg/mL (≈ 20.3 µM). The MBC [8] was 8 µg/mL (≈ 20.3 µM), the MIC [9] was 8 µg/mL (≈ 20.3 µM) and the MBC [10] was 8 µg/mL (≈ 20.3 µM). The MBC [11] was 8 µg/mL (≈ 20.3 µM), the Activity [12] was “Toxic” and the MBC [13] was 8 µg/mL (≈ 20.3 µM). For the same molecule, the Activity [14] was 48.2%, the MBC [15] was 8 µg/mL (≈ 20.3 µM) and the MIC [16] was 8 µg/mL (≈ 20.3 µM). For the same molecule, the MIC [17] was 8 µg/mL (≈ 20.3 µM), the inhibition [18] was “Dose-dependent effect” and the MIC [19] was 8 µg/mL (≈ 20.3 µM). It also gave an MIC [20] of 8 µg/mL (≈ 20.3 µM), an MIC [21] of 8 µg/mL (≈ 20.3 µM) and an MBC [22] of 16 µg/mL (≈ 40.6 µM). The MIC [23] was 8 µg/mL (≈ 20.3 µM), the MIC [24] was 8 µg/mL (≈ 20.3 µM) and the MBC [25] was 8 µg/mL (≈ 20.3 µM). For the same molecule, the MBC [26] was 8 µg/mL (≈ 20.3 µM), the Activity [27] was “Active” and the MIC [28] was 8 µg/mL (≈ 20.3 µM). It also gave an MIC [1] of 1.17 µg/mL (≈ 2.97 µM), an MIC [29] of 8 µg/mL (≈ 20.3 µM) and an MBC [30] of 8 µg/mL (≈ 20.3 µM). It also gave an MIC [31] of 8 µg/mL (≈ 20.3 µM).
`Cc1nc(-c2ccc(C(C)(C)C)cc2)sc1-c1ccnc(N2CCC2)n1` was tested, and the MIC [1] was over 50 µg/mL.
Work on `CN[C@H](CC(C)C)C(=O)N[C@H]1C(=O)N[C@@H](CC(N)=O)C(=O)N[C@H]2C(=O)N[C@H]3C(=O)N[C@H](C(=O)N[C@H](C(=O)O)c4cc(O)cc(O)c4-c4cc3ccc4O)[C@H](O)c3ccc(c(Cl)c3)Oc3cc2cc(c3O[C@@H]2O[C@H](CO)[C@@H](O)[C@H](O)[C@H]2O[C@H]2C[C@](C)(N)[C@H](O)[C@H](C)O2)Oc2ccc(cc2Cl)[C@H]1O` [VANCOMYCIN] yielded an MBC [3] of over 64 µg/mL, an Activity [5] of 3% and an MBC [22] of over 64 µg/mL. It also gave an MIC [29] of over 64 µg/mL and an MBC [32] of 64 µg/mL (≈ 44.2 µM).
Molecule `Cc1nc(-c2ccc(C(C)(C)C)cc2)sc1-c1ccnc(NC(=N)N)n1` has an MIC [1] of 1.56 µg/mL (≈ 4.26 µM).
`CNC(=N)Nc1nccc(-c2sc(-c3ccc(C(C)(C)C)cc3)nc2C)n1` showed an MIC [1] of 1.56 µg/mL (≈ 4.1 µM).
